Read-outs that look alike come from different tables or passages of the source.
Tests used:
[1] = tested on: drug-resistant K. pneumoniae, A. baumannii, P. aeruginosa and E. cloacae
MRSA strains = assay: MIC, summary over MRSA strains; format: cell-based, S. aureus; details: Staphylococcus aureus, read-out: MIC against MRSA
E. coli ATCC 25922 = assay: MIC, 96-well microtiter broth dilution; format: cell-based; details: Escherichia coli, ATCC25922, read-out: MIC E. coli ATCC 25922
Z-ring in B. subtilis = assay: Visualization of Z-ring; format: cell-based; details: 0.5 × MIC, 4 h
In short: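 B. subtilis carrying IPTG-inducible GFP-FtsZ plasmid grown in LB with 30 μg mL−1 chloramphenicol at 37 °C with shaking; overnight culture diluted to 1% in LB with 40 μM IPTG plus test compound at 0.5 × MIC, 4 h at 37 °C. Cells fixed, resuspended in PBS, placed on 0.1% (w/v) poly-L-lysine-coated slides; imaged by confocal microscopy, 40× oil immersion.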

S. aureus ATCC 43300 = assay: MIC, 96-well microtiter broth dilution; format: cell-based; details: Staphylococcus aureus, ATCC43300|MRSA, read-out: MIC S. aureus ATCC 43300
E. coli ATCC 8739 = assay: MIC, 96-well microtiter broth dilution; format: cell-based; details: Escherichia coli, ATCC8739, read-out: MIC E. coli ATCC 8739
[2] = tested on: mouse fibroblast cells (L929); assay: CCK-8 cytotoxicity assay; format: cell-based; details: L929, 48 h, read-out: IC50 L929
In short: (§1)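 Cells seeded at 5000 per well and allowed to adhere overnight at 37 °C, then exposed to test compound for 48 h. CCK-8 reagent added for a further 3 h, with absorbance read at 450 nm. Triplicates.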

E. faecium ATCC 49624 = assay: MIC, 96-well microtiter broth dilution; format: cell-based; details: Enterococcus faecium, ATCC49624, read-out: MIC E. faecium ATCC 49624
S. aureus ATCC 29213 [3] = assay: In vitro drug resistance development, serial passage; format: cell-based
In short: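 Serial passage against S. aureus ATCC 29213: culture from the 0.5 × MIC well of the prior MIC plate diluted to 5 × 10^5 CFU mL−1 and exposed to a range of test compound concentrations. MIC read after 24 h at 37 °C. Cycle repeated 35 times. Ciprofloxacin, vancomycin and rifampin passaged in parallel.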

E. faecalis ATCC 29212 = assay: MIC, 96-well microtiter broth dilution; format: cell-based; details: Enterococcus faecalis, ATCC29212, read-out: MIC E. faecalis ATCC 29212
S. aureus FtsZ = biological target: T1, S. aureus FtsZ (Staphylococcus aureus, UniProt P0A031); assay: Light-scattering assay of FtsZ polymerization; format: biochemical
T1 sequence (P0A031 1-390): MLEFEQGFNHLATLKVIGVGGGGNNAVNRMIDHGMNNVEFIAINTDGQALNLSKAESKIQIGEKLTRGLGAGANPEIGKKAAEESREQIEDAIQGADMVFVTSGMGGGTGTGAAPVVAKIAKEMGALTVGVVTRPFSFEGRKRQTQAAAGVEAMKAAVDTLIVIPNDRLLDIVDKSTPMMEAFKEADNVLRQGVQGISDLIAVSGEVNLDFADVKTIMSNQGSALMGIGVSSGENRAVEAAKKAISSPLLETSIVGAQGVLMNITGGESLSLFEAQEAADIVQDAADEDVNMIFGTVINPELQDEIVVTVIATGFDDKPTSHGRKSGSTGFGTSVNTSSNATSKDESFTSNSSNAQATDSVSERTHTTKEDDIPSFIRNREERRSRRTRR
In short: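 S. aureus FtsZ (4 μM) in 50 mM MOPS pH 6.5, preincubated 10 min at 25 °C with 1% DMSO vehicle or test compound. Baseline set after adding 50 mM KCl and 10 mM MgCl2. After 10 min, 1 mM GTP added. 90° light scattering (excitation/emission 600 nm) followed for 25 min, with blank background subtracted. Rate and extent of polymerization calculated. Triplicates.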

S. aureus FtsZ (SaFtsZ) = S. aureus FtsZ (SaFtsZ) (Staphylococcus aureus, UniProt P0A031); assay: GTPase activity assay; format: biochemical
In short: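 Phosphate-release kit assay: S. aureus FtsZ (7.3 μM) in assay buffer with 1% DMSO vehicle or varied concentrations of test compound. Reaction started with 200 μM GTP and run 30 min at room temperature. Colour reagent added for another 30 min to stop the reaction, and inorganic phosphate read at 620 nm. Triplicates.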

[4] = tested on: S. epidermidis ATCC 12228; assay: MIC, 96-well microtiter broth dilution; format: cell-based; details: Staphylococcus epidermidis, ATCC12228, read-out: MIC S. epidermidis ATCC 12228
S. aureus ATCC BAA-1747 = assay: MIC, 96-well microtiter broth dilution; format: cell-based; details: Staphylococcus aureus, ATCCBAA1747|MRSA, read-out: MIC S. aureus ATCC BAA-1747
B. subtilis 168 = assay: Bacterial morphology study; format: cell-based; details: 0.5 μg mL^−1 for 4 h; control group 5–10 μm
[5] = tested on: human bronchial epithelium cells (16HBE); assay: CCK-8 cytotoxicity assay; format: cell-based; details: 48 h, read-out: IC50 16HBE
In short: as §1

E. faecium ATCC 700221 = assay: MIC, 96-well microtiter broth dilution; format: cell-based
[6] = tested on: human renal tubular epithelial cells (HK-2); assay: CCK-8 cytotoxicity assay; format: cell-based; details: Epithelial cell, 48 h, read-out: IC50 HK-2
In short: as §1

S. aureus ATCC 29213 [7] = assay: MIC, 96-well microtiter broth dilution; format: cell-based; details: Staphylococcus aureus
SaFtsZ = SaFtsZ (Staphylococcus aureus, UniProt P0A031); assay: SaFtsZ binding affinity assay; set-up: species or system S. aureus
In short: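 Fluorescence titration at 25 °C in 50 mM Tris–HCl pH 7.4, 50 mM KCl, 2 mM magnesium acetate. Test compound at 3.51 or 3.68 μM titrated with SaFtsZ in 0.4 μM steps (0.4–6.4 μM), equilibrating 2 min per step. Excitation 493 nm, emission 500–700 nm, buffer-titration background subtracted. Kd obtained by nonlinear fit to an independent-site model.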

[8] = tested on: E. faecium, S. epidermidis and E. coli; assay: MIC, summary over E. faecium, S. epidermidis and E. coli; format: cell-based; details: read-out: MIC against E. faecium, S. epidermidis and E. coli
S. aureus ATCC BAA-41 = assay: MIC, 96-well microtiter broth dilution; format: cell-based; details: Staphylococcus aureus, ATCCBAA41|MRSA, read-out: MIC S. aureus ATCC BAA-41
S. aureus ATCC BAA-1720 = assay: MIC, 96-well microtiter broth dilution; format: cell-based; details: Staphylococcus aureus, ATCCBAA1720|MRSA, read-out: MIC S. aureus ATCC BAA-1720

Q: `Cc1cc(/C=C2\Sc3ccccc3N2CCCN2CCC(C)CC2)c2ccccc2[n+]1C.[I-]` [Compound 4a4, (Z)-1,2-Dimethyl-4-((3-(3-(4-methylpiperidin-1-yl)propyl)benzo[d]thiazol-2(3H)-ylidene)methyl)quinolin-1-ium iodide] was tested. Which “Antibacterial activity against drug-resistant K. pneumoniae, A. baumannii, P. aeruginosa and E. cloacae” value [1] did it give?
A: The value was “moderate antibacterial activity”.

Q: What about the MIC (MRSA strains) of the same molecule?
A: The MIC was 1 to 8 µg/mL.

Q: And the MIC (E. coli ATCC 25922)?
A: The MIC was 0.5 µg/mL.

Q: What about the “Effect on Z-ring formation (GFP-FtsZ localization)” value (Z-ring in B. subtilis) of the same molecule?
A: Its value is “promoted the mislocalization of the FtsZ protein”.

Q: And the MIC (S. aureus ATCC 43300)?
A: The MIC was 2 µg/mL.

Q: And the MIC (E. coli ATCC 8739)?
A: The MIC was 1 µg/mL.

Q: And the IC50 [2]?
A: Its IC50 is 12.6 µg/mL.

Q: What about the MIC (E. faecium ATCC 49624) of the same molecule?
A: The MIC was 1 µg/mL.

Q: What about the “Increase of MIC after 35 passages” value (S. aureus ATCC 29213 [3]) of the same molecule?
A: Its value is 16 fold.

Q: And the MIC (E. faecalis ATCC 29212)?
A: The MIC was 2 µg/mL.

Q: And the “Effect on FtsZ polymerization at a concentration gradient” value (S. aureus FtsZ; 0.125–0.5 μg mL^−1)?
A: The value was “enhance FtsZ polymerization in a dose-dependent manner”.

Q: What about the “Light scattering signal compared to control (FtsZ polymerization)” value (S. aureus FtsZ; same concentration, 0.125 μg mL^−1) of the same molecule?
A: The value was “significant increase in light scattering signal”.

Q: And the “Effect on GTPase activity of SaFtsZ” value (S. aureus FtsZ (SaFtsZ))?
A: Its value is “did not show any effect”.

Q: And the MIC [4]?
A: Its MIC is 0.5 µg/mL.

Q: And the MIC (S. aureus ATCC BAA-1747)?
A: The MIC was 2 µg/mL.

Q: What about the “Cell length of B. subtilis 168” value (B. subtilis 168) of the same molecule?
A: Its value is > 10 μm.

Q: What about the IC50 [5] of the same molecule?
A: Its IC50 is 14.3 µg/mL.

Q: And the MIC (E. faecium ATCC 700221; Enterococcus faecium, ATCC700221)?
A: The MIC was 2 µg/mL.

Q: And the MIC (E. faecium ATCC 700221; read-out: MIC against VRE)?
A: Its MIC is 2 to 16 µg/mL.

Q: What about the IC50 [6] of the same molecule?
A: The IC50 was 26 µg/mL.

Q: And the MIC (S. aureus ATCC 29213 [7]; ATCC29213)?
A: Its MIC is 1 µg/mL.

Q: And the MIC (S. aureus ATCC 29213 [7]; ATCC29213, read-out: MIC S. aureus ATCC 29213)?
A: The MIC was 1 µg/mL.

Q: What about the MIC (S. aureus ATCC 29213 [7]; ATCC29213, read-out: S. aureus ATCC 29213 (MIC)) of the same molecule?
A: The MIC was 1 µg/mL.

Q: And the Kd (SaFtsZ)?
A: The Kd was 125 nM.

Q: And the MIC [8]?
A: Its MIC is 0.5 to 2 µg/mL.

Q: And the MIC (S. aureus ATCC BAA-41)?
A: The MIC was 1 µg/mL.

Q: And the MIC (S. aureus ATCC BAA-1720)?
A: Its MIC is 2 µg/mL.

Reference: article PMC9052103 (RSC Advances, 2020)
